# According to ChEMBL document CHEMBL2331338, “Steroidal constituents from the leaves of Hosta longipes and their inhibitory effects on nitric oxide production” (Bioorg Med Chem Lett, 2013):
# Tests used:
# [1] = Cytotoxicity against mouse BV2 cells assessed as cell viability at 20 uM by MTT assay; type: cell-based, BV-2; details: read-out: Activity
# Procedure, shortened: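 BV-2 cells exposed to 20 μM of each compound; viability expressed as percentage of the LPS-only treatment group; three independent experiments, mean SD.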
# [2] = tested on: BV-2; assay: Antineuroinflammatory activity in mouse BV2 cells assessed as inhibition of nitric oxide production treated 30 mins before LPS challenge measured after 24 hrs by Griess reagent method; type: functional, cell-based
# Procedure, shortened: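 Murine microglial BV-2 cells activated with LPS; NO production measured; IC50 taken as the concentration (μM) causing 50% inhibition of NO production in LPS-activated cells.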
# [3] = Cytotoxicity against mouse BV2 cells assessed as cell viability by MTT assay; type: cell-based, BV-2; details: read-out: LD50 (the source's name)
# Procedure, shortened: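 Mouse microglial BV-2 cells activated with LPS and treated with each compound at 20 μM. Viability is expressed as a percentage of the LPS-only group. Values are averages of three independent experiments, given as mean SD.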
Structure (SMILES),viability at 20 µM [1] [%],IC50 [2] [µM],CC50 [3] [µM]
C[C@@H]1CC[C@@]2(OC1)O[C@H]1C[C@H]3[C@@H]4CC[C@H]5C[C@@H](O[C@@H]6O[C@H](CO)[C@H](O[C@@H]7O[C@H](CO)[C@@H](O)[C@H](O[C@@H]8OC[C@@H](O)[C@H](O)[C@H]8O)[C@H]7O[C@@H]7O[C@H](CO)[C@@H](O)[C@H](O)[C@H]7O)[C@H](O)[C@H]6O)[C@H](O)C[C@]5(C)[C@H]4CC[C@]3(C)[C@H]1[C@@H]2C,89.6,17.7,
C[C@@H]1CC[C@@]2(OC1)O[C@H]1C[C@H]3[C@@H]4CC[C@H]5C[C@@H](O[C@@H]6O[C@H](CO)[C@H](O[C@@H]7O[C@H](CO)[C@@H](O)[C@H](O[C@@H]8OC[C@@H](O[C@@H]9O[C@@H](C)[C@H](O)[C@@H](O)[C@H]9O)[C@H](O)[C@H]8O)[C@H]7O[C@@H]7O[C@H](CO)[C@@H](O)[C@H](O)[C@H]7O)[C@H](O)[C@H]6O)[C@H](O)C[C@]5(C)[C@H]4CC[C@]3(C)[C@H]1[C@@H]2C,86.4,13.2,
C[C@@H](CO)CC[C@H](O)[C@@H](C)[C@H]1[C@@H](O)C[C@H]2[C@@H]3CCC4=CC(=O)CC[C@]4(C)[C@H]3C[C@@H](O)[C@]12C,93.4,> 200,
C[C@@H]1CC[C@@]2(OC1)O[C@H]1C[C@H]3[C@@H]4CC[C@H]5C[C@@H](O[C@@H]6O[C@H](CO)[C@H](O[C@@H]7O[C@H](CO)[C@@H](O)[C@H](O)[C@H]7O)[C@H](O)[C@H]6O[C@@H]6O[C@@H](C)[C@H](O)[C@@H](O)[C@H]6O)[C@H](O)C[C@]5(C)[C@H]4CC[C@]3(C)[C@H]1[C@@H]2C,38.9,2.7,3.12
CNC(=N)NCCC[C@H](N)C(=O)O [TILARGININE],102,14.3,
C[C@H](CC[C@H](O)[C@@H](C)[C@H]1[C@@H](O)C[C@H]2[C@@H]3CCC4=CC(=O)CC[C@]4(C)[C@H]3C[C@@H](O)[C@]12C)CO[C@@H]1O[C@H](CO)[C@@H](O)[C@H](O)[C@H]1O,94.8,46.3,
